Measured values reported in ChEMBL document CHEMBL1629675, “Novel inhibitor of Plasmodium histone deacetylase that cures P. berghei-infected mice” (Antimicrob Agents Chemother, 2009).
Activity calls are given as the source filed them. The rule behind the calls is not given here.

How the values were obtained:
Plasmodium falciparum [1] = experiment: Antimalarial activity against Plasmodium falciparum 3D7 assessed as parasite regrowth measured after 3 days of compound withdrawal at 2.5 nM by standard growth inhibition assay; format: functional, organism-based
How it was run: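 Synchronized 3D7 cultures were exposed to 2.5 nM drug, continuously or over a limited interval, and then the drug was removed. Parasitemia was measured by FACS of Sybr green-stained cells every 12 h for 4 days. Growth inhibition was calculated against 0.1% Me2SO-treated controls. Representative of three experiments.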

Plasmodium berghei [2] = experiment: Antimalarial activity against Plasmodium berghei infected in mouse assessed as decrease in decline in hematocrit rate at 0.5 mg/kg, […] as splited dose compound with drawn on day 4 measured on day 8; format: functional, organism-based; parameters: dose 0.5 mg/kg
How it was run: (§1)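 ICR mice (five per group) infected intraperitoneally with 10^6 P. berghei NK56 parasites from a donor mouse, then dosed intraperitoneally with 0, 0.05, 0.5, 5 or 50 mg/kg/day split into two doses for 4 days. Parasitemia was read from Giemsa-stained tail-blood thin smears on day 4 (1,500 cells, two microscopists), with Sybr green confirming negative slides. Parasitemia and hematocrit were taken every 4 days over 6 weeks.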

Plasmodium berghei [3] = experiment: Antimalarial activity against Plasmodium berghei infected in mouse assessed as decrease in decline in hematocrit rate at 50 mg/kg, […] as splited dose compound with drawn on day 4 measured after 6 weeks; format: functional, organism-based; parameters: dose 50 mg/kg; how it was run: as §1
Plasmodium berghei [4] = experiment: Antimalarial activity against Plasmodium berghei infected in mouse assessed as decrease in parasites in blood at 0.05 mg/kg, ip administered as splited dose measured on day 4
Plasmodium berghei [5] = experiment: Antimalarial activity against Plasmodium berghei infected in mouse assessed as decrease in parasites in blood at 5 mg/kg, ip administered as splited dose measured on day 4 relative to control
Plasmodium berghei [6] = experiment: Antimalarial activity against Plasmodium berghei infected in mouse assessed as decrease in parasites in blood at 0.5 mg/kg, ip administered as splited dose measured on day 4 relative to control
Plasmodium berghei [7] = experiment: Antimalarial activity against Plasmodium berghei infected in mouse assessed as decrease in parasites in blood at 5 mg/kg, ip administered as splited dose compound with drawn on day 4 measured on day 20
Plasmodium berghei [8] = experiment: Antimalarial activity against Plasmodium berghei infected in mouse assessed as decrease in parasites in blood at 0.5 mg/kg, ip administered as splited dose compound with drawn on day 4 measured on day 8
Plasmodium berghei [9] = experiment: Antimalarial activity against Plasmodium berghei infected in mouse assessed as decrease in parasites in blood at 50 mg/kg, ip administered as splited dose compound with drawn on day 4 measured after 6 weeks
Plasmodium falciparum [10] = experiment: Inhibition of HDAC in Plasmodium falciparum 3D7 by fluorescent activity assay; format: organism-based
Histone deacetylase = experiment: Inhibition of human HDAC in HeLa cells by fluorescent activity assay; format: cell-based
Plasmodium falciparum [11] = experiment: Antimalarial activity against Plasmodium falciparum 7G8 assessed as parasite growth inhibition after 48 hrs by standard growth inhibition assay; format: functional, organism-based
Plasmodium falciparum [12] = experiment: Antimalarial activity against Plasmodium falciparum Dd2 assessed as parasite growth inhibition after 48 hrs by standard growth inhibition assay; format: functional, organism-based
Plasmodium falciparum [13] = experiment: Antimalarial activity against Plasmodium falciparum FCR3 assessed as parasite growth inhibition after 48 hrs by standard growth inhibition assay; format: functional, FCR-3/Gambia
Plasmodium falciparum [14] = experiment: Antimalarial activity against chloroquine-sensitive Plasmodium falciparum 3D7 assessed as parasite growth inhibition after 48 hrs by standard growth inhibition assay; format: functional, organism-based
Plasmodium falciparum [15] = experiment: Antimalarial activity against Plasmodium falciparum HB3 assessed as parasite growth inhibition after 48 hrs by standard growth inhibition assay; format: functional, organism-based
Plasmodium falciparum [16] = experiment: Antimalarial activity against sPlasmodium falciparum VS/1 assessed as parasite growth inhibition after 48 hrs by standard growth inhibition assay; format: functional
Plasmodium falciparum [17] = experiment: Antimalarial activity against chloroquine-resistant Plasmodium falciparum FCB1 assessed as parasite growth inhibition after 48 hrs by standard growth inhibition assay; format: functional, organism-based, FcB1/Columbia
How it was run: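 Ring-stage cultures of P. falciparum (3D7, FCB1) in RBCs, 2% hematocrit, at 1% parasitemia, incubated 48 h at 37°C in 90% N2/5% O2/5% CO2 with compound; 0.1% Me2SO control, uninfected-RBC background. Parasitemia counted by FACS on 100,000 Sybr green-stained cells; accepted only if controls grew ≥3-fold. Growth inhibition from background-corrected ratio to control. Triplicate, repeated at least twice.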

Plasmodium falciparum [18] = experiment: Antimalarial activity against Plasmodium falciparum 3D7 trophozoites assessed as parasite growth inhibition at […] nM measured at end of the experiment by standard growth inhibition assay; format: functional
Plasmodium falciparum [19] = experiment: Antimalarial activity against Plasmodium falciparum 3D7 schizonts assessed as parasite growth inhibition at […] nM measured at end of the experiment by standard growth inhibition assay; format: functional
Plasmodium falciparum [20] = experiment: Antimalarial activity against Plasmodium falciparum 3D7 rings assessed as parasite growth inhibition at […] nM measured at end of the experiment by standard growth inhibition assay; format: functional
Mus musculus [21] = experiment: Toxicity in ICR mouse assessed as death after 5 days at 0.5 to 100 mg/kg, iv once daily; format: organism-based; parameters: dose 0.5-100 mg/kg, route intravenous; conditions: in vivo, 120 h
Mus musculus [22] = experiment: Toxicity in ICR mouse assessed as death after 14 days at 5 to 100 mg/kg, iv once daily; format: organism-based; parameters: dose 5-100 mg/kg, route intravenous; conditions: in vivo, 336 h
Mus musculus [23] = experiment: Toxicity in ICR mouse assessed as clinical signs of distress after 5 days at 0.5 to 100 mg/kg, iv once daily; format: organism-based; parameters: dose 0.5-100 mg/kg, route intravenous; conditions: in vivo, 120 h
Mus musculus [24] = experiment: Toxicity in ICR mouse assessed as clinical signs of distress after 14 days at 5 to 100 mg/kg, iv once daily; format: organism-based; parameters: dose 5-100 mg/kg, route intravenous; conditions: in vivo, 336 h
Mus musculus [25] = experiment: Toxicity in ICR mouse assessed as mild increase in erythroid mass after 5 days at 0.5 to 50 mg/kg, iv once daily; format: organism-based, Erythrocyte; parameters: dose 0.5-50 mg/kg, route intravenous; conditions: in vivo, 120 h
Mus musculus [26] = experiment: Toxicity in ICR mouse assessed as mild increase in erythroid mass after 14 days at 5 to 50 mg/kg, iv once daily; format: organism-based, Erythrocyte; parameters: dose 5-50 mg/kg, route intravenous; conditions: in vivo, 336 h
Mus musculus [27] = experiment: Toxicity in ICR mouse assessed as moderate increase in erythroid mass after 5 days at 0.5 to 100 mg/kg, iv once daily; format: organism-based, Erythrocyte; parameters: dose 0.5-100 mg/kg, route intravenous; conditions: in vivo, 120 h
Mus musculus [28] = experiment: Toxicity in ICR mouse assessed as moderate increase in erythroid mass after 14 days at 5 to 50 mg/kg, iv once daily; format: organism-based, Erythrocyte; parameters: dose 5-50 mg/kg, route intravenous; conditions: in vivo, 336 h
Mus musculus [29] = experiment: Toxicity in ICR mouse assessed as severe increase in erythroid mass after 5 days at 0.5 to 100 mg/kg, iv once daily; format: organism-based, Erythrocyte; parameters: dose 0.5-100 mg/kg, route intravenous; conditions: in vivo, 120 h
Mus musculus [30] = experiment: Toxicity in ICR mouse assessed as severe increase in erythroid mass after 14 days at 5 to 100 mg/kg, iv once daily; format: organism-based, Erythrocyte; parameters: dose 5-100 mg/kg, route intravenous; conditions: in vivo, 336 h
Plasmodium berghei [31] = experiment: Antimalarial activity against Plasmodium berghei infected in iv dosed mouse assessed as decrease in parasites in blood; format: functional, organism-based; conditions: in the assay text read “ip dosed” for “iv dosed”; how it was run: as §1
Plasmodium berghei [32] = experiment: Antimalarial activity against Plasmodium berghei infected in mouse assessed as mouse survival days at 0.5 mg/kg, […] as splited dose measured on day 4 relative to control; format: functional
How it was run: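 P. berghei NK56 blood from donor ICR mice (≥10% parasitemia), diluted in PBS; 10^6 parasites given ip to groups of five ICR mice. Treatment started simultaneously: ip, 0, 0.05, 0.5, 5 or 50 mg/kg/day in two daily doses for 4 days. Mice monitored up to 6 weeks or until death; survival counted from treatment start; paired Student t test.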

Plasmodium falciparum [33] = experiment: Antimalarial activity against Plasmodium falciparum 3D7 rings assessed as parasite growth inhibition at […] nM after 14 hrs by standard growth inhibition assay; conditions: 3D7, 14 h
Plasmodium falciparum [34] = experiment: Antimalarial activity against Plasmodium falciparum 3D7 schizonts assessed as parasite growth inhibition at […] nM after 14 hrs by standard growth inhibition assay; conditions: 3D7, 14 h
Plasmodium falciparum [35] = experiment: Antimalarial activity against Plasmodium falciparum 3D7 trophozoites assessed as parasite growth inhibition at […] nM after 14 hrs by standard growth inhibition assay; conditions: 3D7, 14 h
[36] = Plasmodium falciparum, 7G8, 48 h
[37] = Plasmodium falciparum, Dd2, 48 h
[38] = Plasmodium falciparum, FCR-3/Gambia, 48 h
[39] = Plasmodium falciparum, 3D7, 48 h
[40] = Plasmodium falciparum, HB3, 48 h
[41] = Plasmodium falciparum, VS/1, 48 h
[42] = Plasmodium falciparum, FcB1/Columbia, 48 h

Nc1cccc(-c2csc(NC(=O)CCCCCCC(=O)NO)n2)c1 [listing 1 of 2 here]
Activity (Plasmodium falciparum [1]): Active
Activity (Plasmodium berghei [2]): Active
Activity (Plasmodium berghei [3]): Active
Activity (Plasmodium berghei [4]): inactive
Activity (Plasmodium berghei [5]): Active
Activity (Plasmodium berghei [6]): Active
Activity (Plasmodium berghei [7]): inactive
Activity (Plasmodium berghei [8]): inactive
Activity (Plasmodium berghei [9]): Active

Cl.Nc1cccc(-c2csc(NC(=O)CCCCCCC(=O)NO)n2)c1
IC50 (Plasmodium falciparum [10]): 50 nM
IC50 (Histone deacetylase): 7.6 nM
IC50 (Plasmodium falciparum [11]): 10 nM
IC50 (Plasmodium falciparum [12]): 12 nM
IC50 (Plasmodium falciparum [13]): 22 nM
IC50 (Plasmodium falciparum [14]): 30 nM
IC50 (Plasmodium falciparum [15]): 20 nM
IC50 (Plasmodium falciparum [16]): 23 nM
IC50 (Plasmodium falciparum [17]): 15 nM

Nc1cccc(-c2csc(NC(=O)CCCCCCC(=O)NO)n2)c1 [listing 2 of 2 here]
IC50 (Plasmodium falciparum [10]): 0.23 nM
IC50 (Histone deacetylase): 3.9 nM
IC50 (Plasmodium falciparum [11]): 0.4 nM
IC50 (Plasmodium falciparum [16]): 1 nM
inhibition at 0.00125 µM (Plasmodium falciparum [18]): 25%
inhibition at 0.00125 µM (Plasmodium falciparum [19]): 20%
inhibition at 0.00125 µM (Plasmodium falciparum [20]): < 5%
Activity (Mus musculus [21]): Non-toxic
Activity (Mus musculus [22]): Non-toxic
Activity (Mus musculus [23]): Non-toxic
Activity (Mus musculus [24]): Non-toxic
Activity (Mus musculus [25]): Non-toxic
Activity (Mus musculus [26]): Non-toxic
Activity (Mus musculus [27]): Non-toxic
Activity (Mus musculus [28]): Non-toxic
Activity (Mus musculus [29]): Non-toxic
Activity (Mus musculus [30]): Non-toxic
IC50 (Plasmodium berghei [31]): 0.5 mg/kg/day
Survival (Plasmodium berghei [32]): 23.6 days
inhibition at 0.00125 µM (Plasmodium falciparum [33]): 15%
inhibition at 0.00125 µM (Plasmodium falciparum [34]): 25%
inhibition at 0.00125 µM (Plasmodium falciparum [35]): 35%

O=C(CCCCCCC(=O)Nc1ccc(-c2ccccc2)cc1)NO
IC50 (Plasmodium falciparum [10]; Plasmodium falciparum, 3D7): 60 nM
IC50 (Plasmodium falciparum [11]; [36]): 100 nM
IC50 (Plasmodium falciparum [12]; [37]): 85 nM
IC50 (Plasmodium falciparum [13]; [38]): 115 nM
IC50 (Plasmodium falciparum [14]; [39]): 129 nM
IC50 (Plasmodium falciparum [15]; [40]): 110 nM
IC50 (Plasmodium falciparum [16]; [41]): 115 nM
IC50 (Plasmodium falciparum [17]; [42]): 80 nM

N[C@@H](Cc1ccccc1)C(=O)Nc1ccccc1-c1ccc(NC(=O)CCCCCCC(=O)NO)cc1
IC50 (Plasmodium falciparum [10]; Plasmodium falciparum, 3D7): 449 nM
IC50 (Plasmodium falciparum [11]; [36]): 160 nM
IC50 (Plasmodium falciparum [12]; [37]): 170 nM
IC50 (Plasmodium falciparum [13]; [38]): 150 nM
IC50 (Plasmodium falciparum [14]; [39]): 220 nM
IC50 (Plasmodium falciparum [15]; [40]): 180 nM
IC50 (Plasmodium falciparum [16]; [41]): 175 nM
IC50 (Plasmodium falciparum [17]; [42]): 95 nM

O=C(CCCCCCC(=O)Nc1nc(-c2ccccc2)cs1)NO
IC50 (Plasmodium falciparum [10]; Plasmodium falciparum, 3D7): 30 nM
IC50 (Histone deacetylase): 6.6 nM
IC50 (Plasmodium falciparum [11]; [36]): 8 nM
IC50 (Plasmodium falciparum [12]; [37]): 6 nM
IC50 (Plasmodium falciparum [14]; [39]): 15 nM
IC50 (Plasmodium falciparum [15]; [40]): 7 nM
IC50 (Plasmodium falciparum [16]; [41]): 6 nM
IC50 (Plasmodium falciparum [17]; [42]): 6 nM

O=C(CCCCCC(=O)Nc1cccc2cccnc12)NS
IC50 (Plasmodium falciparum [10]; Plasmodium falciparum, 3D7): 4560 nM
IC50 (Histone deacetylase): 44 nM
IC50 (Plasmodium falciparum [11]; [36]): 5550 nM
IC50 (Plasmodium falciparum [12]; [37]): 7550 nM
IC50 (Plasmodium falciparum [13]; [38]): 6750 nM
IC50 (Plasmodium falciparum [14]; [39]): 9750 nM
IC50 (Plasmodium falciparum [15]; [40]): 8990 nM
IC50 (Plasmodium falciparum [16]; [41]): 9910 nM
IC50 (Plasmodium falciparum [17]; [42]): 6780 nM

O=C(CCCCCCC(=O)NC12CC3CC(CC(C3)C1)C2)NO
IC50 (Plasmodium falciparum [10]; Plasmodium falciparum, 3D7): 658 nM
IC50 (Histone deacetylase): 420 nM
IC50 (Plasmodium falciparum [11]; [36]): 10000 nM
IC50 (Plasmodium falciparum [13]; [38]): 9580 nM
IC50 (Plasmodium falciparum [14]; [39]): 11000 nM
IC50 (Plasmodium falciparum [15]; [40]): 9550 nM
IC50 (Plasmodium falciparum [16]; [41]): 8120 nM
IC50 (Plasmodium falciparum [17]; [42]): 6550 nM
